Laboratory results from ChEMBL document CHEMBL1157654, “Synthesis and in vitro biological evaluation of carbon-11-labeled quinoline derivatives as new candidate PET radioligands for cannabinoid CB2 receptor imaging” (Bioorg Med Chem, 2010).

How the values were obtained:
[1] = target: T1, Cannabinoid receptor 2 (Homo sapiens, UniProt P34972); assay: Displacement of [3H]CP-55940 from CB2 receptor
Method in brief: (§1)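 Radioligand competition binding at CB1 or CB2 with [³H]CP55940; CP55940 reference. Ki (nM) obtained from non-linear regression of competition binding isotherms (secondary assay).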

[2] = target: T1, Cannabinoid receptor 2; assay: Displacement of [3H]CP-55940 from CB2 receptor at 10 uM
[3] = Selectivity ratio of Ki for CB1 receptor to Ki for CB2 receptor
Method in brief: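 Ratio of CB1 Ki to CB2 Ki, both from [³H]CP55940 competition binding (pH 7.4 Tris–HCl/EDTA/MgCl₂/BSA buffer) with Ki fitted by non-linear regression of competition isotherms.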

[4] = target: T2, Cannabinoid receptor 1 (Homo sapiens, UniProt P21554); assay: Displacement of [3H]CP-55940 from CB1 receptor; method in brief: as §1
[5] = target: T2, Cannabinoid receptor 1; assay: Displacement of [3H]CP-55940 from CB1 receptor at 10 uM

T2 sequence (P21554 whole entry): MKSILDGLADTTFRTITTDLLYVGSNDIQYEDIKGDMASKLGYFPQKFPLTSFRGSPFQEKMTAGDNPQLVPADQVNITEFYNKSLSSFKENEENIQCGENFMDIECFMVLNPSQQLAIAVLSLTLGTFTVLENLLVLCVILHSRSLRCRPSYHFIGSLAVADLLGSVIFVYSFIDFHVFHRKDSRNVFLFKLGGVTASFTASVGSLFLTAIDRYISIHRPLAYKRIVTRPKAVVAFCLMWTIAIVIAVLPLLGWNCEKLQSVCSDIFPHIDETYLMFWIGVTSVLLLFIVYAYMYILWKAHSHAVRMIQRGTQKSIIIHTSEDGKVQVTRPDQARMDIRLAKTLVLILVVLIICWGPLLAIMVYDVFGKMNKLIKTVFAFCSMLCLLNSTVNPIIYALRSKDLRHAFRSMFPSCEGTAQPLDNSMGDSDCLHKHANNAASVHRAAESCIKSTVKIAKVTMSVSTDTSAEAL
T1 sequence (P34972 whole entry): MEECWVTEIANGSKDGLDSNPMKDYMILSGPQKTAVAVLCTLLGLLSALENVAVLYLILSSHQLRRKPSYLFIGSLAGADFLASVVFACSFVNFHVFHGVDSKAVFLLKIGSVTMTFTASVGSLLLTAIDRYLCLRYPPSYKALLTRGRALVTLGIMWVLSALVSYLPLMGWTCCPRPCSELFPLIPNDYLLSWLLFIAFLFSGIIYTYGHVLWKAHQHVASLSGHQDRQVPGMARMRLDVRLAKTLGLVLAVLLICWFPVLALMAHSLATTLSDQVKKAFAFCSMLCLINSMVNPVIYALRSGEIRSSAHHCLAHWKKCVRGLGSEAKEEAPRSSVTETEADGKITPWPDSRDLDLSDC

SMILES: CCCCCOc1c(OC)ccc2cc(C(=O)NCCc3ccc(F)cc3)c(=O)[nH]c12
- Ki [1]: 5.4 nM
- Activity [2]: 101%
- Ratio Ki [3]: > 1850
- Ki [4]: > 10000 nM
- Activity [5]: 26.3%

SMILES: CCCCCOc1c(OC)ccc2cc(C(=O)NCCc3ccc(Cl)cc3)c(=O)[nH]c12
- Ki [1]: 9.37 nM
- Activity [2]: 102%
- Ratio Ki [3]: > 1070
- Ki [4]: > 10000 nM
- Activity [5]: -9%

SMILES: CCCCCOc1c(OC)ccc2cc(C(=O)NCCc3ccccc3)c(Cl)nc12
- Ki [1]: 497 nM
- Activity [2]: 86.3%
- Ratio Ki [3]: > 20.1
- Ki [4]: > 10000 nM
- Activity [5]: 73.7%

SMILES: CCCCCOc1c(OC)ccc2cc(C(=O)NCCc3ccc(Cl)cc3)c(Cl)nc12
- Ki [1]: 1010 nM
- Activity [2]: 74.1%
- Ratio Ki [3]: > 9.92
- Ki [4]: > 10000 nM
- Activity [5]: 34.4%

SMILES: CCCCCOc1c(OC)ccc2cc(C(=O)NCCc3ccc(F)cc3)c(Cl)nc12
- Ki [1]: 23.8 nM
- Activity [2]: 104%
- Ratio Ki [3]: 121
- Ki [4]: 2880 nM
- Activity [5]: 64.8%

SMILES: CCCCCOc1c(OC)ccc2cc(C(=O)NCCc3ccccc3)c(=O)[nH]c12
- Ki [1]: 6.92 nM
- Activity [2]: 103%
- Ratio Ki [3]: 28.3
- Ki [4]: 196 nM
- Activity [5]: 63.4%

SMILES: CCCCCOc1c(OC)ccc2cc(C(=O)NCCCc3ccccc3)c(=O)[nH]c12
- Ki [1]: 10.3 nM
- Activity [2]: 104%
- Ratio Ki [3]: 31.3
- Ki [4]: 323 nM
- Activity [5]: 51.4%

SMILES: CCCCCOc1c(OC)ccc2cc(C(=O)NCCCc3ccccc3)c(Cl)nc12
- Ki [1]: 1070 nM
- Activity [2]: 59.2%
- Ratio Ki [3]: > 9.36
- Ki [4]: > 10000 nM
- Activity [5]: 66.3%

SMILES: CCCCCOc1c(OC)ccc2cc(C(=O)NCCc3ccc(OC)cc3)c(=O)[nH]c12
- Ki [1]: 27.9 nM
- Activity [2]: 102%
- Ratio Ki [3]: 26.2
- Ki [4]: 733 nM
- Activity [5]: 68.7%

SMILES: CCCCCOc1c(OC)ccc2cc(C(=O)NCCc3ccc(OC)cc3)c(Cl)nc12
- Ki [1]: 1330 nM
- Activity [2]: 65.9%
- Ratio Ki [3]: > 7.51
- Ki [4]: > 10000 nM
- Activity [5]: 71%
